Only some compounds are listed: those with a hit (about 1.9% of all), similar ones and a draw of the others.
NPY-Y2 antag: blocks the human neuropeptide Y Y2 receptor. hit rate 0.99% among 140,000. inhibition, % at 2.7 µM. NPY-Y2 expressing cells, antagonist mode;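 also: 0% = vehicle with agonist challenge and 100% = reference antagonist with challenge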
Target sequence (P49146 whole entry, looked up): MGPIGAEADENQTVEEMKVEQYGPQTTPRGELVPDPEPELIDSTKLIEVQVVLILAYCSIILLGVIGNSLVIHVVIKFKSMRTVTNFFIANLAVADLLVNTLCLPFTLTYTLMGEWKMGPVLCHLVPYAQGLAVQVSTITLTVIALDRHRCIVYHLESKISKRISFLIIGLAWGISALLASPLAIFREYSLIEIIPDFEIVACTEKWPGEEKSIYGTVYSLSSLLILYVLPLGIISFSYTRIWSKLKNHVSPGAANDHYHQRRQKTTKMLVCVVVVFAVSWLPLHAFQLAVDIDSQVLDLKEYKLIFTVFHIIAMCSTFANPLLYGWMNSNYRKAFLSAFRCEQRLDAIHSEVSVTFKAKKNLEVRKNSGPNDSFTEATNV
NPY1 pot ag: potentiates or activates human NPY-Y1 receptor. NPY-Y1 expressing cells, potentiator/agonist activation. activation, % at 3.6 µM. hit rate 0.37% among 220,000. AID 1304; in the data active = activation above about 33%, passing the limit was not always enough;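 also: cells stimulated with NPY at EC10 then isoproterenol at EC100; 0% = low agonist plus stimulus and 100% = saturating agonist plus stimulus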
NPY Y1 blocker: NPY-Y1 (human) receptor antagonism. HEK293-CNG Y1 cells, membrane potential fluorescence; NPY at EC95, then isoproterenol. inhibition, % at 3.6 µM. hit rate 1% among 200,000. AID 1040;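 active = inhibition above the campaign mean inhibition of all tested compounds plus 3 SD, cut at about 20% in these data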;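 also: 0% = DMSO wells given NPY plus isoproterenol and 100% = isoproterenol alone without NPY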
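Material: HEK293 Y1/CNG channel cell line | Also added: NPY (25 nM), isoproterenol (1 µM), Ro 20-1724 (25 µM) | Compound: One concentration, 3.6 µM, in 0.4% DMSO | Schedule: 3 h dye uptake, 1 h room-temperature compound, 45 min post-isoproterenol | Signal: Membrane-potential fluorescent dye readout | Read-out: % inhibition of NPY effect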
NPY-Y2 PAM-ag: human NPY-Y2 potentiation or agonism, primary screen; P49146; cells expressing NPY-Y2, potentiator/agonist read-out; activation, % at 3.6 µM; hit rate 0.45% among 220,000; AID 1359; in the data active = activation above about 27%;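 also: cells stimulated with NPY near EC25 plus isoproterenol at EC100; 0% = vehicle plus submaximal agonist and 100% = vehicle plus saturating agonist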
NPY1 antag conf: confirmation of human neuropeptide Y receptor Y1 antagonists | shares compounds with NPY Y1 blocker | HEK293-CNG NPY-Y1, membrane potential fluorescence, cAMP; NPY challenge against isoproterenol-raised cAMP | inhibition, % at 3.6 µM | hit rate 21% among 1,200; in the data active = inhibition above about 20%;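 also: 0% = vehicle with agonist plus stimulus and 100% = stimulus alone without agonist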
NPY-Y2 antag ct: counter-screen for NPY-Y1 antagonists: human NPY-Y2 antagonism. shares compounds with NPY Y1 blocker. HEK293 NPY-Y2 CNG membrane potential fluorescence; cells given NPY, then isoproterenol. inhibition, % at 3.6 µM. hit rate 28% among 1,200;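 also: 0% = DMSO with agonist challenge and 100% = reference antagonist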
Starred values were filed as active, the others as inactive; / = not tested or not shown. Rule as the data show it, unless noted: active = inhibition above about 17%; inactive = the rest.

SMILES	NPY-Y2 antag	NPY1 pot ag	NPY Y1 blocker	NPY-Y2 PAM-ag	NPY1 antag conf	NPY-Y2 antag ct
Cc1cccc(-c2nsc(SCC(=O)NCC3CCCO3)n2)c1 (stereo not given)	/	11	30*	-5	4	2
Cc1ccc(NC(=S)N/N=C/c2ccc(OCCC(C)C)cc2)c(C)c1	7	-14	21*	-11	11	7
CC(/C=N/NC(=O)c1n[nH]c2c1CCC2)=C\c1ccccc1	5	-16	22*	-28	7	17*
O=C(COC(=O)/C=C/c1ccc2c(c1)OCO2)Nc1ccccc1	/	-17	10	-22	/	/
CCOC(=O)c1c(NC(=O)CSc2nnc(C)c(=O)[nH]2)sc2c1CCCC2	13	7	14	-26	/	/
COC(=O)c1ccc(CSc2nc3c(cnn3-c3ccc(C)cc3)c(=O)[nH]2)o1	10	-29	27*	-2	3	10
CCN(Cc1ccccc1)C(=O)c1nn(-c2ccc(OC)cc2)c(=O)c2c1c1ccccc1n2C	/	-36	38*	-9	43*	24*
CCC1=Nc2cc(C(=O)O)ccc2Sc2ccc(Cl)cc21	4	14	69*	-1	2	1
CCn1cc(C(=O)OCC(=O)OC2CC(C)CCC2C(C)C)c(=O)c2ccc(C)nc21 (stereo not given)	4	-22	21*	-1	11	8
Cc1cccc(C)c1OCCn1nc(C(=O)O)c2ccccc2c1=O	10	-35	24*	-30	17	23*
c1csc(CNc2nc(-c3cccs3)nc3ccccc23)c1	/	-11	2	10	/	/
CC(C)(C)C(=O)OCc1cn(-c2ccc(Cl)cc2)nn1	5	-4	3	-9	/	/
COc1ccc(-c2cc(C(F)(F)F)nc(N3CCN(C)CC3)n2)cc1	13	-46	25*	-47	9	13
COc1ccc(N(CC(=O)Nc2cc([N+](=O)[O-])ccc2C)S(C)(=O)=O)cc1OC	/	-1	/	-11	/	/
COc1ccc(OC)c(CCNC(=O)CS(=O)(=O)Cc2nc(-c3ccccc3C)oc2C)c1	16	-41	21*	-47	7	7
CCCCOc1ccccc1C1CC(=O)NC2=C1C(=O)CCC2 (stereo not given)	3	-13	44*	-8	10	21*
Cn1c2c(c(=O)[nH]c1=O)C(c1cccc(O)c1)C1=C(N2)c2ccccc2C1=O (stereo not given)	/	17	4	6	/	/
CCCN(CCC)C(=O)Nc1cc(Cl)ccc1OC	/	-7	/	5	/	/
CCN1CCN(c2nc(-c3ccccc3)nc3ccccc23)CC1	5	-36	21*	1	10	6
Cc1ccc(CN2CCN(Cc3cnc(C)[nH]3)CC2CCO)cc1 (stereo not given)	/	-16	5	-13	/	/
COc1cccc(-n2cn[nH]c2=S)c1	/	14	-2	6	/	/
Cc1ccnc2nc(C(=O)OCC(=O)c3c[nH]c4ccccc34)nn12	/	-19	/	6	/	/
Cc1ccc(OCCN2C(=O)CSC2=O)cc1	4	-19	0	0	/	/
O=C(O)c1ccccc1N=Cc1c(O)n(-c2nccs2)c(=O)c2ccccc12	/	38	/	36	/	/
COc1cc2[nH]c3c(=O)n4c(nc3c2cc1OC)SCCC4	/	-7	-6	1	/	/
SMILES	NPY-Y2 antag	NPY1 pot ag	NPY Y1 blocker	NPY-Y2 PAM-ag	NPY1 antag conf	NPY-Y2 antag ct
Cn1c(-c2ccc3c(c2)OCO3)cnc1NCc1cccc(Cl)c1	10	-6	34*	-18	12	12
Nc1cccc(C(=O)N/N=C/c2ccsc2)c1	/	3	11	3	/	/
CCCCCOCC1CC(C/C(C)=N/NC(N)=S)C(=O)O1 (stereo not given)	2	-9	3	11	/	/
Cc1cc(C)nc(SCc2ccc(C(=O)N/N=C/c3ccccc3C(=O)O)cc2)n1	/	-15	30*	-22	1	1
COc1ccccc1-c1cc(C(F)(F)F)nc(S(=O)(=O)CCCC(=O)N2CCCCC2C)n1 (stereo not given)	0	-68	25*	-15	14	44*
Cc1cc(C)nc(N2CCCC(C(=O)Nc3ccc4c(c3)OCO4)C2)n1 (stereo not given)	3	-15	10	-21	/	/
NC(=O)COC(=O)CSc1cccc2cccc(Cl)c12	/	-48	27*	-34	13	14
Clc1ccc(CN2CCCCCCC2)cc1Cl	7	-15	22*	-29	4	5
CN(C)CCNC(=O)c1sc2cccc(F)c2c1Cl	/	-22	33*	-6	3	8
CN(C)Cc1cc(CCNC(=O)c2ccc(Cl)cc2)ccc1O	2	-11	22*	5	-1	2
COc1cccc(CNC23CC4CC(CC(C4)C2)C3)c1OCc1ccccc1	/	-90	165*	-23	114*	84*
O=C(O)CN1CCN(Cc2ccc(Cl)cc2)C1=O	3	-5	6	0	/	/
COC(=O)C1=C(C)N(Cc2ccccc2)C(=O)/C1=C\c1ccco1	/	2	/	-19	/	/
COC(=O)c1ccc(-c2noc(CN3CCCCC3c3nccn3C)n2)cc1 (stereo not given)	/	-5	33*	-1	9	12
Cc1cccc(NC(=O)c2cc(-c3ccccn3)nc3ccccc23)c1C	/	-122	39*	-59	25*	23*
COc1ccc(CCN2C(=O)C(O)=C(C(=O)c3ccco3)C2c2cccs2)cc1OC (stereo not given)	6	-27	23*	-17	7	7
CN(C(=O)COc1ccc([N+](=O)[O-])cc1)C1CCS(=O)(=O)C1 (stereo not given)	/	9	-2	-15	/	/
O=C(Nc1cccc(N=Cc2cc(Cl)cc(Br)c2O)c1)c1ccco1	7	-9	5	-5	/	/
Cc1ccc(C(=O)N2CCN(c3ccc(NC(=S)NC(=O)c4cccs4)cc3)CC2)cc1	/	8	-2	10	/	/
CCCc1nc(S(=O)(=O)Cc2ccc(Cl)cc2Cl)n[nH]1	1	4	-4	-3	/	/
Brc1ccc(-c2noc(COc3ccc4ccccc4c3)n2)o1	14	-70	29*	-49	17	10
CCOc1ccc(S(=O)(=O)N2c3ccccc3CC2C)cc1 (stereo not given)	15	-27	38*	-10	8	17*
O=C(O)c1cc(-c2ccccc2)n(-c2ccccc2)n1	11	-20	24*	-11	5	10
Cc1noc(NS(=O)(=O)c2ccc(NC(=O)c3ccc(OC(C)C)cc3)cc2)c1C	/	14	54*	13	-2	3
COCCn1c(=S)[nH]c2cc(C(=O)NCC3CCCO3)ccc2c1=O (stereo not given)	0	10	-3	15	/	/
COC(=O)c1ccc(CN2CCN(CCc3ccccc3)C(CCO)C2)cc1 (stereo not given)	/	15	2	-4	/	/
Cc1cc(-c2nnc(CCC(=O)N3CCN(Cc4cccnc4)CC3)o2)c(C)o1	/	4	1	-7	/	/

Screens (PubChem BioAssay)
